Test results published in ChEMBL document CHEMBL2021913, “Synthesis and biological evaluation of some novel thiazole substituted benzotriazole derivatives” (2012).
In brackets after ≈: the same amount, converted by molar mass. Activity calls are given as the source filed them. The calls are words filed in the database; no cut-off is given here.

How the values were obtained:
Type in all cases: functional
Bacillus subtilis [1] = experiment: Antimicrobial activity against Bacillus subtilis 2250 at 128 ug/disc at 35 degC after 24 hrs by agar-well diffusion assay
Outline: (§1)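 Agar-well diffusion: 24 h bacterial cultures adjusted to 0.5 McFarland (1.5 × 10⁸ CFU/mL) and mixed into molten Mueller-Hinton agar before pouring. 6 mm wells punched and each filled with 50 µL of compound stock or control. Plates incubated 35 °C for 24 h. Zone of growth inhibition diameter measured with vernier caliper.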

Escherichia coli [2] = experiment: Antimicrobial activity against Escherichia coli 2109 at 35 degC after 18 to 24 hrs by NCCLS method based antimicrobial assay
Bacillus subtilis [3] = experiment: Antimicrobial activity against Bacillus subtilis 2250 at 35 degC after 18 to 24 hrs by NCCLS method based antimicrobial assay
Candida albicans [4] = experiment: Antimicrobial activity against Candida albicans 3471 at 128 ug/disc at 37 degC after 24 to 72 hrs by agar-well diffusion assay; settings: read-out: DIZ
Outline: (§2)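 Potato dextrose agar base plates overlaid with seeded agar cooled to 40 °C and inoculated with spores from 10-day cultures, final 1 × 10⁶ spores/mL. Compounds dissolved in DMSO at 128 µg/mL and applied on 6 mm filter-paper discs placed on chilled seeded medium. Nystatin positive control, DMSO negative control. Incubation 24–72 h at 37 °C. Inhibition zone diameter read by vernier caliper.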

Candida albicans [5] = experiment: Ratio of MFC99.9 to MIC90 for Candida albicans 3471 at 35 degC after 48 hrs by CLSI method based antimicrobial assay
Outline: (§3)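 Broth microdilution following CLSI guidelines over 256 to 1 µg/mL. MIC90 is the lowest concentration completely inhibiting growth. For MFC, 0.1 mL from each tube spread on agar and CFU counted after 48 h at 35 °C; MFC is lowest concentration killing 99.9% of inoculum. MFC/MIC ratio calculated: […], ≤4 as fungicidal.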

Candida albicans [6] = experiment: Antimicrobial activity against Candida albicans 3471 at 35 degC after 48 hrs by CLSI method based antimicrobial assay; settings: Candida albicans, 3471, 48 h; for MFC: read-out: MFC99.9; outline: as §3
Escherichia coli [7] = experiment: Antimicrobial activity against Escherichia coli 2109 at 128 ug/disc at 35 degC after 24 hrs by agar-well diffusion assay; outline: as §1
Pseudomonas aeruginosa [8] = experiment: Antimicrobial activity against Pseudomonas aeruginosa 2036 at 128 ug/disc at 35 degC after 24 hrs by agar-well diffusion assay; outline: as §1
Pseudomonas aeruginosa [9] = experiment: Antimicrobial activity against Pseudomonas aeruginosa 2036 at 35 degC after 18 to 24 hrs by NCCLS method based antimicrobial assay
Aspergillus niger [10] = experiment: Antimicrobial activity against Aspergillus niger 545 at 35 degC after 48 hrs by CLSI method based antimicrobial assay; settings: Aspergillus niger, 545, 48 h; for MFC: read-out: MFC99.9; outline: as §3
Staphylococcus aureus [11] = experiment: Antimicrobial activity against Staphylococcus aureus 2079 at 35 degC after 18 to 24 hrs by NCCLS method based antimicrobial assay; settings: for MBC: read-out: MBC99.9
Staphylococcus aureus [12] = experiment: Antimicrobial activity against Staphylococcus aureus 2079 at 128 ug/disc at 35 degC after 24 hrs by agar-well diffusion assay; settings: for zone of inhibition at 128 µg/disc: Staphylococcus aureus, 2079, 24 h, read-out: DIZ; outline: as §1
Aspergillus niger [13] = experiment: Antimicrobial activity against Aspergillus niger 545 at 128 ug/disc at 37 degC after 24 to 72 hrs by agar-well diffusion assay; settings: read-out: DIZ; outline: as §2
Aspergillus niger [14] = experiment: Ratio of MFC99.9 to MIC90 for Aspergillus niger 545 at 35 degC after 48 hrs by CLSI method based antimicrobial assay; outline: as §3

MIC (Escherichia coli [2])	MIC (Bacillus subtilis [3])	MIC (Candida albicans [6])	MIC (Pseudomonas aeruginosa [9])	MIC (Aspergillus niger [10])	MIC (Staphylococcus aureus [11])	Structure (SMILES)	diameter of the inhibition zone (DIZ) (Bacillus subtilis [1])	MBC99.9 (Escherichia coli [2])	MBC99.9 (Bacillus subtilis [3])	zone of inhibition at 128 µg/disc (Candida albicans [4])	Ratio (Candida albicans [5])	MFC (Candida albicans [6])	diameter of the inhibition zone (DIZ) (Escherichia coli [7])	MFC (Aspergillus niger [10])	MBC (Staphylococcus aureus [11])	zone of inhibition at 128 µg/disc (Staphylococcus aureus [12])	zone of inhibition at 128 µg/disc (Aspergillus niger [13])	Ratio (Aspergillus niger [14])	diameter of the inhibition zone (DIZ) (Pseudomonas aeruginosa [8])	MBC99.9 (Pseudomonas aeruginosa [9])	other results
inactive	inactive	128 µg/mL (≈ 270 µM)	32 µg/mL (≈ 67.6 µM)	32 µg/mL (≈ 67.6 µM)	32 µg/mL (≈ 67.6 µM)	O=[N+]([O-])c1ccc(/C(Cn2nnc3ccccc32)=N\Nc2nc(-c3ccc(F)cc3)cs2)cc1	inactive	inactive	inactive	12.2 mm	2	256 µg/mL (≈ 541 µM)	inactive	64 µg/mL (≈ 135 µM)	64 µg/mL (≈ 135 µM)	26.5 mm	17.8 mm	2			zone of inhibition at 128 µg/disc (Pseudomonas aeruginosa [8]; Pseudomonas aeruginosa, 2036, 24 h, read-out: DIZ): 20.7 mm; MBC (Pseudomonas aeruginosa [9]; read-out: MBC99.9): 32 µg/mL (≈ 67.6 µM)
inactive	inactive	32 µg/mL (≈ 56.7 µM)	inactive	32 µg/mL (≈ 56.7 µM)	32 µg/mL (≈ 56.7 µM)	Fc1ccc(-c2csc(N/N=C(/Cn3nnc4ccccc43)c3cc(C(F)(F)F)cc(C(F)(F)F)c3)n2)cc1	inactive	inactive	inactive	18.4 mm	4	128 µg/mL (≈ 227 µM)	inactive	64 µg/mL (≈ 113 µM)	64 µg/mL (≈ 113 µM)	24.3 mm	16.8 mm	2	inactive	inactive	
inactive	128 µg/mL (≈ 244 µM)	32 µg/mL (≈ 61.1 µM)	inactive	64 µg/mL (≈ 122 µM)	inactive	Clc1ccc(/C(Cn2nnc3ccccc32)=N\Nc2nc(-c3ccc(Br)cc3)cs2)cc1		inactive		18 mm	4	128 µg/mL (≈ 244 µM)	inactive	64 µg/mL (≈ 122 µM)			15.2 mm	1	inactive	inactive	zone of inhibition at 128 µg/disc (Bacillus subtilis [1]; Bacillus subtilis, 2250, 24 h, read-out: DIZ): 13.8 mm; MBC (Bacillus subtilis [3]; read-out: MBC99.9): 256 µg/mL (≈ 489 µM); MBC99.9 (Staphylococcus aureus [11]): inactive; diameter of the inhibition zone (DIZ) (Staphylococcus aureus [12]): inactive
